In ChEMBL document CHEMBL4673245, “Discovery of AZD9833, a Potent and Orally Bioavailable Selective Estrogen Receptor Degrader and Antagonist” (J Med Chem, 2020):
Values after ≈ are worked out from the molar mass of the structure shown.

Assays:
Cytochrome P450 3A4 = Cytochrome P450 3A4 (Homo sapiens, UniProt P08684); experiment: Inhibition of CYP3A4 in human liver microsomes; assay type: ADME
Procedure, shortened: (§1)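 High-throughput human liver microsome panel of five CYP isoforms; inhibition reported as IC50.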

MCF7 [1] = experiment: Antiproliferative activity against human MCF7 cells harboring Y537S mutant assessed as reduction in cell viability incubated for 4 to 6 days by SYTOX Green dye based fluorescence assay; assay type: functional
[2] = Antitumor activity against human […] cells xenografted in CB17 SCID mouse assessed as tumor growth inhibition at 50 mg/kg, po administered daily via oral gavage for 21 days relative to control; assay type: functional, MCF7; parameters: scale not given: the % may be the effect or the level left; details: time 21 day
[3] = Oral bioavailability in rat at 1 mg/kg; assay type: ADME, organism-based; details: in vivo
Procedure, shortened: (§2)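 Rat PK: single IV dose 0.5 mg/kg and oral dose 1 mg/kg, formulated in 5% DMSO:95% hydroxypropyl-β-cyclodextrin (30% w/v), dosed at 1 mL/kg IV and 4 mL/kg PO.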

[4] = Clearance in mouse at 2 mg/kg, iv or 5 mg/kg, po relative to liver blood flow; assay type: ADME, organism-based; details: in vivo
Cytochrome P450 2C19 = Cytochrome P450 2C19 (Homo sapiens, UniProt P33261); experiment: Inhibition of CYP2C19 in human liver microsomes; assay type: ADME; procedure, shortened: as §1
MCF7 [5] = experiment: Antiproliferative activity against human wild-type MCF7 cells assessed as decrease in estradiol-mediated cell viability incubated for 4 to 6 days by SYTOX Green dye based fluorescence assay; assay type: functional
[6] = Intrinsic clearance in rat hepatocytes assessed per million cells; assay type: ADME, cell-based, Hepatocyte; details: read-out: CLH
Procedure, shortened: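 Hepatocyte intrinsic clearance measured from DMSO stock in isolated hepatocytes diluted to 1x10⁶ cells/mL; rate expressed as µl/min/10⁶ cells.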

[7] = Stability of compound at 60 degC and 75% relative humidity assessed parent compound remaining measured 1 week using amorphous form of sample by chromatographic method; assay type: physicochemical; details: solid sample, time 1 weeks, read-out: Stabilty
[8] = Half-life in rat at 0.5 mg/kg, iv or 1 mg/kg, po; assay type: ADME, organism-based; details: in vivo; procedure, shortened: as §2
[9] = biological target: T1, Estrogen receptor (Homo sapiens) (UniProt P03372); experiment: Induction of ERalpha degradation in human MCF7 cells assessed as maximum degradation incubated for 18 to 24 hrs by Alexa fluor 488/Hoechst staining based immunofluorescence imaging analysis relative to fulvestrant; assay type: cell-based; details: time lower […], time upper […]
T1 sequence (whole entry): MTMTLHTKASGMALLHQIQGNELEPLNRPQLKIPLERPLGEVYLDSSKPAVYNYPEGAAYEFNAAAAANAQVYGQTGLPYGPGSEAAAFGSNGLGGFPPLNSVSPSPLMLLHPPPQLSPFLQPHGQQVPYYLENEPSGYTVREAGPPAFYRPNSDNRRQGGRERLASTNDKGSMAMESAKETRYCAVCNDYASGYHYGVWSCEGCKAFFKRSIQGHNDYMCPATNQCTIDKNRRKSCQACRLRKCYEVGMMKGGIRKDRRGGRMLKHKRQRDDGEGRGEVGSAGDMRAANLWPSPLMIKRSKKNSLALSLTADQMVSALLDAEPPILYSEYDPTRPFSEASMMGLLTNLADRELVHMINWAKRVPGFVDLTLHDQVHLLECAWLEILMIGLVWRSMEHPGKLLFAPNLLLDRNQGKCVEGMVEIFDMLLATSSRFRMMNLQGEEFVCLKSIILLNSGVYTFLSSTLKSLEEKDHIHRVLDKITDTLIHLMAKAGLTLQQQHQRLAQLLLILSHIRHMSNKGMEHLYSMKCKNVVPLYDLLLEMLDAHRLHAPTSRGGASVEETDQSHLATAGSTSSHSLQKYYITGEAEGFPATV

[10] = Photostability of compound under 1.2 mil lux.h white light and 200 W.h/m2 UV light assessed parent compound remaining using amorphous form of sample by chromatographic method; assay type: physicochemical
[11] = Chemical stability of compound assessed as drug degradation in deuterated buffer at pH 7.4 measured for 8 days; assay type: physicochemical; details: pH 7.4, 192 h, time 8 day
[12] = Fraction absorbed in mouse at 2 mg/kg, iv or 5 mg/kg, po; assay type: ADME, organism-based; details: in vivo, read-out: Fabs
[13] = Volume of distribution at steady state in mouse at 2 mg/kg, iv or 5 mg/kg, po; assay type: ADME, organism-based; details: in vivo, read-out: Vdss
MCF7 [14] = experiment: Antitumor activity against human […] cells xenografted in CB17 SCID mouse assessed as decrease in tumor volume administered daily via oral gavage for 21 days; assay type: functional, cell-based; details: dose 0.5-50 mg/kg, time 21.0 day
[15] = Stability of compound at 60 degC and ambient dry condition assessed parent compound remaining measured 2 weeks using amorphous form of sample by chromatographic method; assay type: physicochemical; details: solid sample, read-out: Stabilty
[16] = Fraction absorbed in rat at 0.5 mg/kg, iv or 1 mg/kg, po; assay type: ADME, organism-based; details: in vivo, read-out: Fabs; procedure, shortened: as §2
[17] = Stability of compound at 60 degC and ambient dry condition assessed parent compound remaining measured 2 weeks using crystalline form of sample by chromatographic method; assay type: physicochemical; details: solid sample, read-out: Stabilty
[18] = Dissociation constant, dibasic pKa of compound in 0.1 M potassium chloride in presence of piperidine by UV-vis spectroscopy; assay type: physicochemical
[19] = Oral bioavailability in mouse at 5 mg/kg; assay type: ADME, organism-based; details: in vivo
[20] = Volume of distribution at steady state in rat at 0.5 mg/kg, iv or 1 mg/kg, po; assay type: ADME, organism-based; details: in vivo, read-out: Vdss
Procedure, shortened: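 Rat dosed IV at 0.5 mg/kg and PO at 1 mg/kg, both formulated in 5% DMSO:95% hydroxypropyl-β-cyclodextrin (30% w/v), at 1 mL/kg IV and 4 mL/kg PO. Vdss (L/kg) derived from the pharmacokinetic profile after dosing.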

[21] = Solubility of compound in FASSIF at pH 6.5 using crystalline form of sample; assay type: physicochemical
[22] = Chemical stability of compound assessed as drug degradation in buffer at pH 7.4 stored at 22 to 60 degreeC measured after 5 days; assay type: physicochemical; details: pH 7.4, 120 h, time 5 day
Cytochrome P450 2D6 = Cytochrome P450 2D6 (Homo sapiens, UniProt P10635); experiment: Inhibition of CYP2D6 in human liver microsomes; assay type: ADME; procedure, shortened: as §1
[23] = Fraction unbound in rat plasma; assay type: ADME, cell-free
[24] = Clearance in rat at 0.5 mg/kg, iv or 1 mg/kg, po relative to liver blood flow; assay type: ADME, organism-based; details: in vivo; procedure, shortened: as §2
[25] = Fraction unbound in mouse plasma; assay type: ADME, cell-free
[26] = Fraction unbound in human plasma by equilibrium dialysis method; assay type: ADME, cell-free
Procedure, shortened: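 Fraction unbound measured from DMSO stock by equilibrium dialysis in 10% human plasma.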

[27] = Stability of compound at 40 degC and 75% relative humidity assessed parent compound remaining measured after 3 months using amorphous form of sample by chromatographic method; assay type: physicochemical; details: solid sample, read-out: Stabilty
[28] = Chemical stability of compound assessed as drug degradation in buffer at pH 10 stored at 22 to 60 degreeC measured after 5 days; assay type: physicochemical; details: pH 10, 120 h, time 5 day
[29] = Clearance in mouse at 2 mg/kg, iv or 5 mg/kg, po; assay type: ADME, organism-based; details: in vivo
Cytochrome P450 2C9 = Cytochrome P450 2C9 (Homo sapiens, UniProt P11712); experiment: Inhibition of CYP2C9 in human liver microsomes; assay type: ADME; procedure, shortened: as §1
[30] = Chemical stability of compound assessed as drug degradation in deuterated buffer at pH 4 measured for 8 days; assay type: physicochemical; details: pH 4, 192 h, time 8 day

Chain of Cytochrome P450 2C19 (P33261 whole entry): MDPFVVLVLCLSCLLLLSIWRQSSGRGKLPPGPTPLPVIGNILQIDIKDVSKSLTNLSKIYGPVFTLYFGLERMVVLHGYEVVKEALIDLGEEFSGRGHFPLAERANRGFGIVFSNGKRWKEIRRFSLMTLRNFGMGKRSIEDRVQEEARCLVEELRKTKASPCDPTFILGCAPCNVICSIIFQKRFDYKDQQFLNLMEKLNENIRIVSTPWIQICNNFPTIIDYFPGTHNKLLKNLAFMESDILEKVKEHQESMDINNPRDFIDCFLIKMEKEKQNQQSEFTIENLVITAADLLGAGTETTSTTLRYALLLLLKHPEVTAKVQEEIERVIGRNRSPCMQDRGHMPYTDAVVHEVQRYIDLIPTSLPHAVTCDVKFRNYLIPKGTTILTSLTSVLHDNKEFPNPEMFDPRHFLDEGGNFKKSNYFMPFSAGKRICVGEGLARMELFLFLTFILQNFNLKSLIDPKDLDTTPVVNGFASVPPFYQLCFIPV
Chain of Cytochrome P450 2C9 (P11712 whole entry): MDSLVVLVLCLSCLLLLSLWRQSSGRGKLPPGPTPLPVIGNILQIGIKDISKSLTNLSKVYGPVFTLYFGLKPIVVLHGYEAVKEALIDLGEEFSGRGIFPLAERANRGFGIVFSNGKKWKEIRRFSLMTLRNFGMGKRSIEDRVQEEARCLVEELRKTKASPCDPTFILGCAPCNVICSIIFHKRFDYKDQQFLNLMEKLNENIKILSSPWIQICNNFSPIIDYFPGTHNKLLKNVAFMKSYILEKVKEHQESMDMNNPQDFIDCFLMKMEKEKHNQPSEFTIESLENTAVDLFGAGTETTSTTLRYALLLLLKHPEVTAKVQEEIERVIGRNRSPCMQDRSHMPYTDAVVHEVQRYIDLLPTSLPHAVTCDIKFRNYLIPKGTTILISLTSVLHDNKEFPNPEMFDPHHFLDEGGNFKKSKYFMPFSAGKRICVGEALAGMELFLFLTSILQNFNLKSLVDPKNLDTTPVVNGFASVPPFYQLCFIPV
Chain of Cytochrome P450 2D6 (P10635 whole entry): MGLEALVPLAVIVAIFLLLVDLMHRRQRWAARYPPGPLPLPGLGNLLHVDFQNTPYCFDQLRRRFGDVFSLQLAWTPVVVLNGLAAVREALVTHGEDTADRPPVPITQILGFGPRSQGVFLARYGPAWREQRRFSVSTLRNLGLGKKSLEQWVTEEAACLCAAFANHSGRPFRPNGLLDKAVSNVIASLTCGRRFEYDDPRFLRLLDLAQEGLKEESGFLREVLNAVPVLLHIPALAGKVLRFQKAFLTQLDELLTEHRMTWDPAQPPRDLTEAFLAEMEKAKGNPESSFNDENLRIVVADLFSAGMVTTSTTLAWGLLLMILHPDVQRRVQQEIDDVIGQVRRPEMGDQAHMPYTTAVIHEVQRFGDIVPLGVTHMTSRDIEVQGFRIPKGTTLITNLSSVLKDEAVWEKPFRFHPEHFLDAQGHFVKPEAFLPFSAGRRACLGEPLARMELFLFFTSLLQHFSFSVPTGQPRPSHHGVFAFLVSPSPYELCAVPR
Chain of Cytochrome P450 3A4 (P08684 whole entry, canonical isoform): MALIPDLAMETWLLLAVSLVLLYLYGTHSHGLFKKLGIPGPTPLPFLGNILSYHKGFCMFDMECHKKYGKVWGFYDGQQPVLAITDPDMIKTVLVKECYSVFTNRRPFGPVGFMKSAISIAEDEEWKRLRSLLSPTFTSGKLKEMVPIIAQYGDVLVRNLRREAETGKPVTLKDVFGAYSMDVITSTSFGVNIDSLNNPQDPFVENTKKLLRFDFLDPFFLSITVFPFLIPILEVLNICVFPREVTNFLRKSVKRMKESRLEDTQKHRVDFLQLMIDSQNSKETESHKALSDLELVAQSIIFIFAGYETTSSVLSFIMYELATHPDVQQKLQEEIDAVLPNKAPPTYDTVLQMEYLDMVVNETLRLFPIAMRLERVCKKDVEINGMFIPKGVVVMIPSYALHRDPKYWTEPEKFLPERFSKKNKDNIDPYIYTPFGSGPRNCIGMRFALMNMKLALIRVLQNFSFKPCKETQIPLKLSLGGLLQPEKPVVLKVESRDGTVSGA

- IC50 (Cytochrome P450 3A4): 2200 nM
- bioavailability [3]: 19%
- CL [4]: 66%
- IC50 (Cytochrome P450 2C19): > 30000 nM
- hepatocyte CLint [6]: 23 µL/min/1e6 cells
- remaining at 168 h [7]: 82.4%
- half-life [8]: 3 h
- Emax [9]: 99%
- Stabilty [10]: 78.9%
- Stabilty [11]: Stable
- Fa [12]: 50%
- Vd [13]: 9.2 L/kg
- remaining at 336 h [15]: 98.4%
- Fa [16]: > 95%
- remaining at 336 h [17]: 99.4%
- pKa [18]: 4.8
- bioavailability [19]: 16%
- Vd [20]: 13 L/kg
- solubility thermodynamic [21]: 1500 µg/mL (≈ 3.15 mM)
- Stabilty [22]: Unstable
- IC50 (Cytochrome P450 2D6): 4300 nM
- fraction unbound [23]: 0.26
- CL [24]: 106%
- fraction unbound [25]: 0.23
- fraction unbound [26]: 0.23
- remaining at 2190 h [27]: 90.5%
- Stabilty [28]: Unstable
- clearance [29]: 59 mL/min/kg
- IC50 (Cytochrome P450 2C9): > 30000 nM
- Stabilty [30]: Stable
Structure (SMILES): C[C@@H]1Cc2c(ccc3[nH]ncc23)[C@@H](c2ccc(NC3CN(CCCF)C3)cn2)N1CC(F)(F)F [CAMIZESTRANT]
- IC50 (MCF7 [1]): 25.1 nM
- Activity [2]: 53%
- IC50 (MCF7 [5]): 5.01 nM
- Activity (MCF7 [14]): Dose-dependent effect
